Assay results from ChEMBL document CHEMBL3102739, “Synthesis and antiproliferative activity of conformationally restricted 1,2,3-triazole analogues of combretastatins in the sea urchin embryo model and against human cancer cell lines” (Bioorg Med Chem, 2014).
Calls of active or inactive are those of the source.

What was measured:
Jurkat/A4 [1] = experiment: Induction of apoptosis in human Jurkat/A4 cells assessed as small cell fragments with unequally segregated chromosomes enclosed by cell membrane at 300 nM after 48 hrs by May-Grunwald-Giemsa staining-based microscopic analysis; type: functional
Summary of the method: (§1)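 Jurkat or Jurkat/A4 suspension cultures in RPMI-1640 with 10% FCS at 37 °C, 5% CO2 were treated for 48 h alongside untreated controls. Cells were cytospun, stained May–Grünwald–Giemsa and examined by light microscopy with a 100× objective for nuclear and mitotic abnormalities.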

Jurkat/A4 [2] = experiment: Induction of apoptosis in human Jurkat/A4 cells assessed as caspase 2 activation at 300 nM after 24 to 48 hrs by Western blotting analysis; type: functional, cell-based
Summary of the method: (§2)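 Cells in RPMI-1640 with 10% FCS at 37 °C, 5% CO2, were treated for 24 or 48 h, then washed in cold PBS. They were lysed 30 min at 4 °C in 20 mM Tris-HCl pH 7.4, 1% Triton X-100, 150 mM NaCl and protease inhibitors. Equal protein was run on 12% SDS-PAGE and blotted to PVDF, with 5% milk block. Primary MoAb 2 h RT, HRP anti-mouse 60 min, ECL; β-actin loading control.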

[3] = Cell cycle arrest in human Jurkat/A4 cells assessed as accumulation at sub-G1 phase at 300 nM after 48 hrs by propidium iodide staining-based flow cytometric analysis (reference value: 17.1%); type: functional
[4] = Cytotoxicity against human MES-SA/Dx5 cells after 72 hrs by MTS assay; type: functional, cell-based; conditions: MES-SA/Dx5, 72 h
Jurkat/A4 [5] = experiment: Induction of apoptosis in human Jurkat/A4 cells assessed as Bcl-2 expression at 300 nM after 24 to 48 hrs Western blotting analysis; type: functional, cell-based; summary of the method: as §2
Jurkat/A4 [6] = experiment: Induction of apoptosis in human Jurkat/A4 cells assessed as condensed and fragmented nuclei at 300 nM after 48 hrs by May-Grunwald-Giemsa staining-based microscopic analysis; type: functional, cell-based; summary of the method: as §1
Jurkat [7] = experiment: Induction of apoptosis in human Jurkat cells assessed as condensed and fragmented nuclei at 15 nM after 48 hrs by May-Grunwald-Giemsa staining-based microscopic analysis; type: functional, cell-based; summary of the method: as §1
[8] = Cytotoxicity against human MES-SA cells after 72 hrs by MTS assay; type: functional, cell-based
Jurkat [9] = experiment: Induction of apoptosis in human Jurkat cells assessed as micronuclei formation at 15 nM after 48 hrs by May-Grunwald-Giemsa staining-based microscopic analysis; type: functional, cell-based; summary of the method: as §1
Jurkat/A4 [10] = experiment: Induction of apoptosis in human Jurkat/A4 cells assessed as reduction of XIAP expression at 300 nM after 24 hrs Western blotting analysis; type: functional, cell-based; summary of the method: as §2
[11] = Induction of apoptosis in human Jurkat/A4 cells assessed as PARP-1 cleavage at 300 nM after 48 hrs by FITC-conjugated flow cytometric analysis (reference value: 0.9%); type: functional
Jurkat [12] = experiment: Induction of apoptosis in human Jurkat cells assessed as active caspase 3 expression at 30 nM by FITC-conjugated flow cytometric analysis; type: functional, cell-based; conditions: TDE = time-dependent effect
Jurkat [13] = experiment: Induction of apoptosis in human Jurkat cells assessed as caspase 9 activation at 30 nM after 48 hrs by Western blotting analysis; type: functional, cell-based; summary of the method: as §2
Jurkat/A4 [14] = experiment: Cytotoxicity against human Jurkat/A4 cells assessed as cell death treated for 2 hrs followed by cultivation in drug-free medium for 7 days; type: functional, cell-based
Summary of the method: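 Jurkat/A4 cells in RPMI-1640 with 10% fetal calf serum are exposed for two hours, then cultured seven days in drug-free medium and scored for delayed cell death.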

HL-60 = experiment: Cytotoxicity against human HL60 cells after 72 hrs by MTS assay; type: functional, cell-based; conditions: HL-60, 72 h
Jurkat/A4 [15] = experiment: Induction of apoptosis in human Jurkat/A4 cells assessed as micronuclei formation at 300 nM after 48 hrs by May-Grunwald-Giemsa staining-based microscopic analysis; type: functional, cell-based; summary of the method: as §1
Jurkat [16] = experiment: Induction of apoptosis in human Jurkat cells assessed as Bcl-2 expression at 30 nM after 24 to 48 hrs Western blotting analysis; type: functional, cell-based; summary of the method: as §2
Jurkat [17] = experiment: Induction of apoptosis in human Jurkat cells assessed as PARP-1 cleavage at 30 nM after 48 hrs by FITC-conjugated flow cytometric analysis (reference value: 3.5%); type: functional
[18] = Cell cycle arrest in human Jurkat/A4 cells assessed as decrease in accumulation at G0/G1 phase at 300 nM after 24 hrs by propidium iodide staining-based flow cytometric analysis; type: functional
Jurkat [19] = experiment: Cell cycle arrest in human Jurkat cells assessed as increase in accumulation at G2/M phase at 30 nM after 24 hrs by propidium iodide staining-based flow cytometric analysis; type: functional
Jurkat [20] = experiment: Induction of apoptosis in human Jurkat cells assessed as caspase 2 activation at 30 nM after 24 to 48 hrs by Western blotting analysis; type: functional, cell-based; summary of the method: as §2
Jurkat [21] = experiment: Induction of apoptosis in human Jurkat cells assessed as active caspase 3 expression at 30 nM after 48 hrs by FITC-conjugated flow cytometric analysis (reference value: 3.3%); type: functional
Jurkat [22] = experiment: Induction of apoptosis in human Jurkat cells assessed as small cell fragments with unequally segregated chromosomes enclosed by cell membrane at 15 nM after 48 hrs by May-Grunwald-Giemsa staining-based microscopic analysis; type: functional; summary of the method: as §1
Paracentrotus lividus [23] = experiment: Antimitotic activity against sea urchin embryo model assessed as cleavage arrest of fertilized egg compound treated at 8 to 20 mins post-fertilization and 45 to 55 mins prior to first mitotic cycle completion measured 2.5 to 5.5 hrs post-fertilization; type: functional
Summary of the method: (§3)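 Fertilized eggs are exposed 8–20 min after fertilization to 2-fold decreasing concentrations. Stocks are 10 mM in DMSO, then diluted 10-fold in 95% EtOH; final DMSO is at most 0.05% and EtOH at most 1%. Embryos are kept as a monolayer, up to 2000 embryos/mL, in filtered seawater at room temperature. The value is the threshold concentration giving cleavage alteration, embryo death before hatching or full mitotic arrest. Duplicates were run.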

[24] = Induction of apoptosis in human Jurkat/A4 cells assessed as active caspase 3 expression at 300 nM after 48 hrs by FITC-conjugated flow cytometric analysis (reference value: 1.1%); type: functional
Jurkat [25] = experiment: Cell cycle arrest in human Jurkat cells assessed as accumulation at sub-G1 phase at 30 nM after 48 hrs by propidium iodide staining-based flow cytometric analysis (reference value: 12.2%); type: functional
[26] = Cytotoxicity against multidrug-resistant human HL60/TX1000 cells after 72 hrs by MTS assay; type: functional, cell-based; conditions: HL60/TX1000, 72 h
Paracentrotus lividus [27] = experiment: Antimitotic activity against sea urchin embryo model assessed as cleavage alteration of fertilized egg compound treated at 8 to 20 mins post-fertilization and 45 to 55 mins prior to first mitotic cycle completion measured 2.5 to 5.5 hrs post-fertilization; type: functional; summary of the method: as §3
Jurkat [28] = experiment: Cytotoxicity against human Jurkat cells assessed as cell viability after 48 hrs by trypan blue exclusion assay; type: functional, cell-based
Summary of the method: (§4)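 Compound added to exponentially growing Jurkat or Jurkat/A4 cells in RPMI-1640 with 10% FCS at 37 °C. Viable cells counted directly by trypan blue exclusion after 48 h. EC50 taken by linear interpolation of survival data. Mean±SD from three independent experiments.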

Jurkat [29] = experiment: Induction of apoptosis in human Jurkat cells assessed as active caspase 3 expression at 30 nM after 24 hrs by FITC-conjugated flow cytometric analysis (reference value: 3.3%); type: functional
Paracentrotus lividus [30] = experiment: Antimitotic activity against sea urchin embryo free-swimming blastula model assessed as embryo spinning compound treated at 8 to 10 hrs post-fertilization measured after 0.25 to 20 hrs; type: functional, Blastula stage
[31] = Cytotoxicity against human Jurkat/A4 cells assessed as cell death at 1 uM after 48 hrs by trypan blue exclusion assay relative to control; type: functional; summary of the method: as §4
[32] = Cell cycle arrest in human Jurkat/A4 cells assessed as increase in accumulation at G2/M phase at 300 nM after 24 hrs by propidium iodide staining-based flow cytometric analysis; type: functional
Jurkat [33] = experiment: Cell cycle arrest in human Jurkat cells assessed as decrease in accumulation at G0/G1 phase at 30 nM after 24 hrs by propidium iodide staining-based flow cytometric analysis; type: functional
Jurkat/A4 [34] = experiment: Induction of apoptosis in human Jurkat/A4 cells assessed as caspase 9 activation at 300 nM after 24 to 48 hrs by Western blotting analysis; type: functional, cell-based; summary of the method: as §2
Jurkat [35] = experiment: Induction of apoptosis in human Jurkat cells assessed as reduction of XIAP expression at 30 nM after 24 hrs Western blotting analysis; type: functional, cell-based; summary of the method: as §2
[36] = Induction of apoptosis in human Jurkat/A4 cells assessed as active caspase 3 expression at 300 nM after 24 hrs by FITC-conjugated flow cytometric analysis (reference value: 1.1%); type: functional

COc1ccc(-c2cnnn2-c2cc(OC)c(OC)c(OC)c2)cc1
Activity (Jurkat/A4 [1]): Active
Activity (Jurkat/A4 [2]): inactive
Activity [3]: 26.2%
IC50 [4]: 0.02 µM
Activity (Jurkat/A4 [5]): inactive
Activity (Jurkat/A4 [6]): Active
Activity (Jurkat [7]): Active
IC50 [8]: 0.02 µM
Activity (Jurkat [9]): Active
Activity (Jurkat/A4 [10]): inactive
Activity [11]: 2.5%
Activity (Jurkat [12]): tde
Activity (Jurkat [13]): Active
Activity (Jurkat/A4 [14]): Active
IC50 (HL-60): 0.02 µM
Activity (Jurkat/A4 [15]): Active
Activity (Jurkat [16]): inactive
Activity (Jurkat [17]): 61.4%
Activity [18]: Active
Activity (Jurkat [19]): Active
Activity (Jurkat [20]): Active
Activity (Jurkat [21]): 32.1%
Activity (Jurkat [22]): Active
EC (Paracentrotus lividus [23]): 0.2 µM
Activity [24]: 1.6%
Activity (Jurkat [25]): 43.4%
IC50 [26]: 0.02 µM
EC (Paracentrotus lividus [27]): 0.02 µM
EC50 (Jurkat [28]): 0.03 µM
Activity (Jurkat [29]): 19.6%
EC (Paracentrotus lividus [30]): 1 µM
Activity [31]: <20%
Activity [32]: Active
Activity (Jurkat [33]): Active
Activity (Jurkat/A4 [34]): inactive
Activity (Jurkat [35]): Active
Activity [36]: 1.8%
